SR-BI uptake up: enhances SR-BI lipid uptake from DiI-HDL; activation, % at 12.5 µM; 0.096% of 320,000 active; CHO ldlA[mSR-BI] cells, DiI-HDL uptake fluorescence, 3 h; 100 = double the neutral-control signal;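 active = mean replicate activation of at least 60% and every replicate at or above 60%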;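 note: 0% = median plate neutral-control signal and 100% = twice that signal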
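Assay system: CHO ldlA[mSR-BI] cells, LDL receptor-null, SR-BI overexpressing; medium: Ham's F12 with 0.5% BSA, HEPES 25 mM, pH 7.4; also added: DiI-HDL 10 µg/mL; timing: 3 h uptake period with compound, 37 °C; signal: DiI fluorescence, bottom read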
SR-BI DiI inh: blocks mouse SR-BI lipid uptake from DiI-HDL; Q61009; ldlA[mSR-BI] CHO cells, DiI-HDL uptake fluorescence, 3 h; inhibition, % at 12.5 µM; 0.96% of 320,000 active; AID 488896;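 active = mean replicate inhibition of at least 70% and a set share of replicates each scoring 70 or more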;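 note: 0% = median of neutral control wells and 100% = median of positive control wells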
CAL PDZ FP-1: inhibitors of human CAL PDZ peptide binding; Q9HD26; purified CAL PDZ, TMR-peptide fluorescence polarization, 1 h; inhibition, % at 24.9 µM; 0.92% of 300,000 active;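 active = mean inhibition of at least 30% with at least half of replicates also reaching 30%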;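 note: 0% = DMSO neutral control and 100% = excess unlabeled competitor peptide PRC23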
CAL PDZ FP-2: inhibitors of human CAL PDZ peptide binding; purified CAL PDZ, TMR-peptide fluorescence polarization, 1 h; AID 504414; inhibition, % at 20 µM; 0.02% of 330,000 active;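 active = highest replicate inhibition of at least 40%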;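 note: plate controls were DMSO neutral control wells for no effect and unlabeled competitor peptide control wells for full effect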
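Control set: unlabelled peptide and DMSO controls / Material: purified CerCALP PDZ construct / Timing: 1 h incubation at room temperature before polarization reading / Doses: 20 µM, one dose / Detection: fluorescence polarization (mP)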
ATG4B inh: ATG4B (human) cysteine protease inhibition; Q9Y4P1; ATG4B cleavage of LC3-PLA2, NBD-HPC fluorescence, 1 h; inhibition, % at 8.33 µM; 0.51% of 340,000 active; AID 504462; in the data active = inhibition above about 40%
Target sequence (Q9Y4P1 whole entry, looked up): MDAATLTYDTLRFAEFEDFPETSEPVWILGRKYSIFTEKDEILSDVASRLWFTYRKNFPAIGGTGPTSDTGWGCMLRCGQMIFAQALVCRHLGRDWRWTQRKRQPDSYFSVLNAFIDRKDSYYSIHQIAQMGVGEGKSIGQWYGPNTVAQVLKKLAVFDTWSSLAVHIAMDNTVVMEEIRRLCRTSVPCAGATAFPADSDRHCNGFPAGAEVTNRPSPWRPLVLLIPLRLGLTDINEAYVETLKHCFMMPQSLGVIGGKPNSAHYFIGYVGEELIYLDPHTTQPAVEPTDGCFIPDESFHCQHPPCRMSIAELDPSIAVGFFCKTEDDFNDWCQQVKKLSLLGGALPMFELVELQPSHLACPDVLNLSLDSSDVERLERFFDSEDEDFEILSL
Numbers without * were called inactive; . = not tested or not shown. A selection: hits, their analogues and other compounds. The true share with any hit is near 2.3%.

SMILES	SR-BI uptake up	SR-BI DiI inh	CAL PDZ FP-1	CAL PDZ FP-2	ATG4B inh
COC(=O)c1cc(NC(=O)Cc2cccs2)cc(C(=O)OC)c1	-21	21	0	0	3
COC(=O)c1sccc1NC(=O)CC1NCCNC1=O (configuration not stated)	1	-1	130*	-1	-15
O=C(NC(=S)Nc1ncc(Br)cc1Br)c1ccccc1	-2	2	-6	-1	-1
CCOC(=O)C1=NNC(C(=O)c2ccccc2)C1c1ccc(C)cc1 (configuration not stated)	1	-1	59*	-1	-9
O=C(N/N=C/c1cc(Cl)ccc1O)c1ccccc1Br	-78	78*	-1	0	1
COc1ccc(CCN(C)C2CCCN(C(=O)c3sccc3C)C2)cc1OC (configuration not stated)	4	-4	.	0	22
CCN(Cc1cnn(C)c1)C(=O)C1CCC(=O)N(CCc2ccc(OC)cc2)C1 (configuration not stated)	-2	2	86*	-1	21
COc1ccccc1/C=C/C(=O)NCC(=O)N/N=C/c1cc(Br)ccc1OC	-98	98*	-2	-4	-2
Cc1cc2c(cc1S(=O)(=O)C(C)CC(=O)NCc1ccco1)OCC(=O)N2 (configuration not stated)	10	-10	-2	-1	6
COc1ccc(NC(=O)CN(C)C(=O)Cc2n[nH]c(=O)c3ccccc23)cc1	-2	2	31*	-1	5
CCCCOc1ccc(C(=O)N2CCN(CC(=O)Nc3ccc(C)cc3)CC2)cc1OC	-78	78*	-2	-1	-6
O=C1c2cc(Br)ccc2OC2C=CC=CC12 (configuration not stated)	2	-2	6	0	3
Cc1ccc(NC(=S)Nn2cnnc2)cc1	5	-5	-5	-2	-8
O=C(Cn1cc(COc2ccc3ccc(=O)oc3c2)nn1)c1ccc(O)cc1	3	-3	30*	-1	.
COCCN(C(=O)C1CCC1)c1c(N)n(CC(C)C)c(=O)[nH]c1=O	13	-13	-4	-1	-4
N=c1n(CC(=O)c2ccc(Br)s2)c2ccccc2n1Cc1ccccc1	2	-2	38*	-2	3
O=C(COC(=O)COc1ccccc1)NCCC1=CCCCC1	73*	-73	.	-1	-1
Cn1nc(C(=O)NNC(=O)C2CSC3(C)CCC(=O)N23)c2ccccc2c1=O (configuration not stated)	15	-15	3	-1	6
CCOC(=O)C1=C(COC(=O)C2(C)CC2(Cl)Cl)NC(=O)NC1c1ccc(OC)cc1 (configuration not stated)	-73	73*	-2	1	-4
CC(=O)OCC(=O)[C@@]1(O)CC[C@H]2[C@@H]3CCC4=CC(=O)CC[C@]4(C)[C@H]3[C@@H](O)C[C@@]21C	13	1	-4	0	-1
COc1cc(/C=C/C(=O)c2ccc3c(c2)OCCO3)cc(OC)c1OC	-72	72*	-7	-1	3
Cc1ccc(NC(=S)N2CCN(S(=O)(=O)c3ccccc3)CC2)cc1C	-10	10	-3	-2	0
CC(=O)N(Cc1cc(=O)[nH]c2ccccc12)c1cccc(C)c1	1	-1	-6	-2	-2
COc1cccc(OCC(=O)NNC(=O)c2ccc3ccccc3c2O)c1	.	89*	19	-1	2
Cc1ccc(C(CC(N)=O)c2ccco2)cc1 (configuration not stated)	71*	-71	1	0	-4
SMILES	SR-BI uptake up	SR-BI DiI inh	CAL PDZ FP-1	CAL PDZ FP-2	ATG4B inh
Cc1cccc(N=C2NC(=O)/C(=C/c3cccn3C)S2)c1	3	-3	0	-1	12
COC(=O)C1=CN(c2ccc(F)cc2)C=C(C(=O)OC)C1c1ccc([N+](=O)[O-])cc1	-61	61	-14	0	2
Cc1ccc(-c2nn(C)c(=O)c3ccccc23)cc1CNS(C)(=O)=O	-8	8	-3	-2	0
CC(C)(C)C(O)C(Cc1ccccc1Cl)n1cncn1 (configuration not stated)	28	-28	1	1	3
COc1ccc(CCn2c(=S)[nH]c3ccc(N4CCOCC4)cc3c2=O)cc1OC	-18	18	128*	20	-9
Cc1cc(/C=N/NC(=O)c2ccc(CN3CCOCC3)cc2)c(C)n1-c1ccccc1	-72	72*	-2	.	-6
CCCOc1c(Cl)cc(C(=O)Nc2ccc3c(c2)OCO3)cc1OCC	-78	78*	-3	-3	15
Cc1ccc(NC(=S)N(CCN2CCOCC2)Cc2cc3cc4c(cc3[nH]c2=O)OCO4)cc1	3	-3	52*	-1	0
Cc1nnc(N2CCCC(C(=O)NCc3ccccc3F)C2)c2nn(-c3ccccc3)c(C)c12 (configuration not stated)	-1	1	.	-1	2
COc1cc(/C=N\NC(=O)c2ccc(Cn3nc([N+](=O)[O-])c(Cl)c3C)o2)ccc1O	-46	46	-3	1	15
COC(=O)c1cc(NC(=O)c2cc(-c3ccccc3Cl)oc2C(F)(F)F)ccc1N1CCOCC1	-84	84*	-3	1	-12
CC(=O)Nc1ccc(/C(C)=N/Nc2nc(Nc3ccccc3)nc(N3CCOCC3)n2)cc1	-85	85*	7	0	-15
O=C(O)CC1(CC(=O)Nc2cc3ccccc3cn2)CCCCC1	.	.	.	.	-1
N#CC(C#N)=C1c2cc(S(=O)(=O)NCCO)ccc2-c2ccc(S(=O)(=O)NCCO)cc21	197*	-197	13	-1	-7
COc1cc(OC)cc(C(=O)NCC(=O)OCC(=O)NCc2ccco2)c1	13	-13	-9	0	2
COc1cc(C(=O)NCc2nnc(SCC(=O)Nc3cc(C)cc(C)c3)o2)cc(OC)c1OC	-20	20	-1	-2	-4
CC(Oc1cc2oc(=O)c3c(c2cc1Cl)CCC3)C(=O)NCc1cccnc1 (configuration not stated)	-86	86*	-1	-2	-4
COCCNC(=O)c1cn(CCOC)c(=O)c2c1c1ccccc1n2C	0	0	49*	-2	-4
CN(C(=O)COC(=O)c1ccc([N+](=O)[O-])cc1Cl)C1CCCCC1	-34	34	-2	-2	-3
NC(=O)Nc1ccc(C(=O)OCC(=O)N(Cc2ccccc2)C2CCS(=O)(=O)C2)cc1 (configuration not stated)	8	-8	37*	0	-3
COc1cc([N+](=O)[O-])ccc1NC(=S)Nc1cc(C(=O)OC(C)C)cc(C(=O)OC(C)C)c1	-32	32	-6	0	-8
Cc1ccc(NC(=O)c2cc(NC(=O)/C=C\C(=O)O)ccc2N2CCCCC2)cc1	0	0	-3	-3	10
Cc1ccccc1NC(=O)C1C2CCC(O2)C1C(=O)O (configuration not stated)	12	-12	-1	-1	0
CCn1c(/C=C/c2c[nH]c3ccccc23)nc2ccccc2c1=O	-21	21	-2	3	23
CCN(CC(=O)Nc1c(F)cccc1F)C(=O)CSCC(=O)Nc1cccc(C)c1	-12	12	78*	0	-7
CC(C)c1ccc(CN2C(=O)c3ccccc3S2(=O)=O)cc1	5	-5	-1	-1	-5

High-throughput results from PubChem BioAssay.
